In ChEMBL document CHEMBL2146380, “Uncoupling and antioxidant effects of ursolic acid in isolated rat heart mitochondria” (J Nat Prod, 2011):
Values after ≈ are worked out from the molar mass of the structure shown. Active and inactive are the calls of the source. The calls are words filed in the database; no cut-off is given here.

Experiments:
Assay type in all cases: functional
Rattus norvegicus [1] = species on record: Rattus norvegicus; assay: Effect on basal respiration rate in Wistar rat heart mitochondrial respiratory chain using pyruvate and malate as substrate at 0.4 to 1.2 ng/mL; details: Mitochondria
How it was run: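 Clark-type electrode oxygen uptake at 37 C, pH 7.1 imidazole/taurine/MES medium with 3 mM KH2PO4, 0.1 μM free Ca2+. Substrates 6 mM pyruvate + 6 mM malate; compound at 0.4, 0.8, 1.2 ng/mL; State 2 (V0) rate registered, nmol O/min/mg protein.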

Rattus norvegicus [2] = species on record: Rattus norvegicus; assay: Effect on mitochondrial respiratory chain in Wistar rat heart mitochondria assessed as respiratory rate per mg protein using succinate and amytal sodium as substrate in presence of ADP (reference value: 606+/-108 nmol/min)
How it was run: (§1)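 Isolated male Wistar rat heart mitochondria at 0.5 mg protein/mL. O2 uptake was recorded by Clark electrode at 37 C in pH 7.1 imidazole/taurine/MES medium (3 mM KH2PO4, 0.1 μM free Ca2+). Substrates were 6 mM pyruvate + 6 mM malate, 12 mM succinate + 2 mM amytal, or 9 μM palmitoyl-L-carnitine + 0.24 mM malate. Sequence: State 2 (V0), then 1 mM ADP (State 3), then 32 μM cytochrome c. RCI = VADP/V0. Rates in nmol O/min/mg; n = 3–4.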

Rattus norvegicus [3] = species on record: Rattus norvegicus; assay: Antioxidant activity in Wistar rat heart mitochondria assessed as reduction in H2O2 production at 1.6 ng/mL by Amplex red based fluorimetric analysis; design: scale not given: the % may be the effect or the level left
How it was run: (§2)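 Male Wistar rat heart mitochondria (0.25 mg/mL) incubated 7 min at 37 C in respiration medium with 6 mM each pyruvate and malate plus 16 ng/mL antimycin A. CCCP (1 μM) was the uncoupler reference. Then 5 μM Amplex Red and 2 U/mL horseradish peroxidase were added; fluorescence at ex 544/em 590 nm, calibrated with known H2O2; n = 3.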

Rattus norvegicus [4] = species on record: Rattus norvegicus; assay: Effect on mitochondrial respiratory chain in Wistar rat heart mitochondria assessed as ratio of respiratory rate in presence of ADP and cytochrome c to respiratory rate in presence of ADP using succinate and amytal sodium as substrate (reference value: 1.8+/- 0.1); how it was run: as §1
Rattus norvegicus [5] = species on record: Rattus norvegicus; assay: Effect on mitochondrial respiratory chain in Wistar rat heart mitochondria assessed as complex-1 dependent state 2 respiratory rate per mg protein using pyruvate and malate as substrate at 5 ng/mL; how it was run: as §1
Rattus norvegicus [6] = species on record: Rattus norvegicus; assay: Effect on mitochondrial respiratory chain in Wistar rat heart mitochondria assessed as increase in state 2 respiratory rate per mg protein using succinate and amytal sodium as substrate at 5 ng/mL; how it was run: as §1
Rattus norvegicus [7] = species on record: Rattus norvegicus; assay: Effect on mitochondrial respiratory chain in Wistar rat heart mitochondria assessed as increase in complex-1 dependent state 2 respiratory rate per mg protein using pyruvate and malate as substrate at 5 ng/mL; how it was run: as §1
Rattus norvegicus [8] = species on record: Rattus norvegicus; assay: Effect on mitochondrial respiratory chain in Wistar rat heart mitochondria assessed as decrease in respiratory control index at 50 to 200 ng/mL; design: scale not given: the % may be the effect or the level left; how it was run: as §1
Rattus norvegicus [9] = species on record: Rattus norvegicus; assay: Effect on mitochondrial respiratory chain in Wistar rat heart mitochondria assessed as state 3 respiratory rate using palmitoyl-L-carnitine and malate as substrate at 5 ng/mL; how it was run: as §1
Rattus norvegicus [10] = species on record: Rattus norvegicus; assay: Effect on mitochondrial respiratory chain in Wistar rat heart mitochondria assessed as ratio of respiratory rate in presence of ADP and cytochrome c to respiratory rate in presence of ADP using palmitoyl-L-carnitine and malate as substrate (reference value: 1.3+/-0.1); how it was run: as §1
Rattus norvegicus [11] = species on record: Rattus norvegicus; assay: Effect on mitochondrial respiratory chain in Wistar rat heart mitochondria assessed as state 3 respiratory rate using succinate and amytal sodium as substrate at 5 ng/mL; how it was run: as §1
Rattus norvegicus [12] = species on record: Rattus norvegicus; assay: Effect on mitochondrial respiratory chain in Wistar rat heart mitochondria assessed as state 2 respiratory rate using palmitoyl-L-carnitine and malate as substrate at 1.6 ng/mL; how it was run: as §1
Rattus norvegicus [13] = species on record: Rattus norvegicus; assay: Effect on mitochondrial respiratory chain in Wistar rat heart mitochondria assessed as increase in state 2 respiratory rate using palmitoyl-L-carnitine and malate as substrate at 1.6 ng/mL; how it was run: as §1
Rattus norvegicus [14] = species on record: Rattus norvegicus; assay: Antioxidant activity in Wistar rat heart mitochondria assessed as reduction in H2O2 production at 5 ng/mL by Amplex red based fluorimetric analysis; design: scale not given: the % may be the effect or the level left; how it was run: as §2
Rattus norvegicus [15] = species on record: Rattus norvegicus; assay: Effect on mitochondrial respiratory chain in Wistar rat heart mitochondria assessed as respiratory rate per mg protein using pyruvate and malate as substrate in presence of ADP (reference value: 389+/-40 nmol/min); how it was run: as §1
Rattus norvegicus [16] = species on record: Rattus norvegicus; assay: Effect on mitochondrial respiratory chain in rat heart mitochondria assessed as stimulation of state 2 respiration rate 12.6 ng/mL
Rattus norvegicus [17] = species on record: Rattus norvegicus; assay: Effect on mitochondrial respiratory chain in Wistar rat heart mitochondria assessed as respiratory control index using succinate and amytal sodium as substrate (reference value: 2.5+/- 0.1); how it was run: as §1
Rattus norvegicus [18] = species on record: Rattus norvegicus; assay: Effect on mitochondrial respiratory chain in rat heart mitochondria assessed as stimulation of state 2 respiration rate 26 ng/mL
Rattus norvegicus [19] = species on record: Rattus norvegicus; assay: Effect on mitochondrial respiratory chain in rat heart mitochondria assessed as stimulation of state 2 respiration rate 449 ng/mL
Rattus norvegicus [20] = species on record: Rattus norvegicus; assay: Effect on mitochondrial respiratory chain in Wistar rat heart mitochondria assessed as respiratory rate per mg protein using pyruvate and malate as substrate (reference value: 52 +/- 7 nmol/min); how it was run: as §1
Rattus norvegicus [21] = species on record: Rattus norvegicus; assay: Effect on mitochondrial respiratory chain in Wistar rat heart mitochondria assessed as respiratory rate per mg protein using palmitoyl-L-carnitine and malate as substrate (reference value: 85+/-4 nmol/min); how it was run: as §1
Rattus norvegicus [22] = species on record: Rattus norvegicus; assay: (§3) Effect on mitochondrial respiratory chain in Wistar rat heart mitochondria assessed as increase in state 2 respiratory rate using pyruvate and malate as substrate; how it was run: as §1
[23] = as §3; how it was run: as §1
Rattus norvegicus [24] = species on record: Rattus norvegicus; assay: Effect on mitochondrial respiratory chain in Wistar rat heart mitochondria assessed as respiratory rate per mg protein using palmitoyl-L-carnitine and malate as substrate in presence of ADP (reference value: 436+/-54 nmol/min); how it was run: as §1
Rattus norvegicus [25] = species on record: Rattus norvegicus; assay: Effect on mitochondrial respiratory chain in Wistar rat heart mitochondria assessed as state 2 respiratory rate per mg protein using succinate and amytal sodium as substrate at 5 ng/mL; how it was run: as §1
Rattus norvegicus [26] = species on record: Rattus norvegicus; assay: Effect on mitochondrial respiratory chain in Wistar rat heart mitochondria assessed as state 3 respiratory rate using pyruvate and malate as substrate at 5 ng/mL; how it was run: as §1
Rattus norvegicus [27] = species on record: Rattus norvegicus; assay: Effect on mitochondrial respiratory chain in Wistar rat heart mitochondria assessed as state 2 respiratory rate using palmitoyl-L-carnitine and malate as substrate at 5 ng/mL; how it was run: as §1
Rattus norvegicus [28] = species on record: Rattus norvegicus; assay: Effect on mitochondrial respiratory chain in Wistar rat heart mitochondria assessed as complex-1 dependent state 2 respiratory rate per mg protein using pyruvate and malate as substrate at 1.6 ng/mL; how it was run: as §1
Rattus norvegicus [29] = species on record: Rattus norvegicus; assay: Effect on mitochondrial respiratory chain in rat heart mitochondria assessed as stimulation of state 2 respiration rate 7 ng/mL
Rattus norvegicus [30] = species on record: Rattus norvegicus; assay: Effect on mitochondrial respiratory chain in Wistar rat heart mitochondria assessed as respiratory control index using palmitoyl-L-carnitine and malate as substrate (reference value: 5.2+/-0.4); how it was run: as §1
Rattus norvegicus [31] = species on record: Rattus norvegicus; assay: Effect on mitochondrial respiratory chain in Wistar rat heart mitochondria assessed as increase in state 2 respiratory rate using palmitoyl-L-carnitine and malate as substrate at 5 ng/mL; how it was run: as §1
Rattus norvegicus [32] = species on record: Rattus norvegicus; assay: Effect on mitochondrial respiratory chain in Wistar rat heart mitochondria assessed as increase in state 2 respiratory rate per mg protein using succinate and amytal sodium as substrate at 1.6 ng/mL; how it was run: as §1
Rattus norvegicus [33] = species on record: Rattus norvegicus; assay: Effect on mitochondrial respiratory chain in Wistar rat heart mitochondria assessed as respiratory rate per mg protein using succinate and amytal sodium as substrate (reference value: 238+/-39 nmol/min); how it was run: as §1
Rattus norvegicus [34] = species on record: Rattus norvegicus; assay: Effect on mitochondrial respiratory chain in Wistar rat heart mitochondria assessed as ratio of respiratory rate in presence of ADP and cytochrome C to respiratory rate in presence of ADP using pyruvate and malate as substrate (reference value: 1.6+/-0.2); how it was run: as §1
Rattus norvegicus [35] = species on record: Rattus norvegicus; assay: Effect on mitochondrial respiratory chain in rat heart mitochondria assessed as stimulation of state 2 respiration rate 293 ng/mL
Rattus norvegicus [36] = species on record: Rattus norvegicus; assay: Effect on mitochondrial respiratory chain in rat heart mitochondria assessed as stimulation of state 2 respiration rate 4.9 ng/mL
Rattus norvegicus [37] = species on record: Rattus norvegicus; assay: Effect on mitochondrial respiratory chain in Wistar rat heart mitochondria assessed as increase in state 2 respiration rate using pyruvate and malate as substrate at 50 to 200 ng/mL; how it was run: as §1
Rattus norvegicus [38] = species on record: Rattus norvegicus; assay: Effect on mitochondrial respiratory chain in Wistar rat heart mitochondria assessed as respiratory control index using pyruvate and malate as substrate (reference value: 8.0+/-1.2); how it was run: as §1
Rattus norvegicus [39] = species on record: Rattus norvegicus; assay: Effect on mitochondrial respiratory chain in Wistar rat heart mitochondria assessed as state 2 respiratory rate per mg protein using succinate and amytal sodium as substrate at 1.6 ng/mL; how it was run: as §1
Rattus norvegicus [40] = species on record: Rattus norvegicus; assay: Effect on mitochondrial respiratory chain in Wistar rat heart mitochondria assessed as increase in state 3 respiration rate using pyruvate and malate as substrate in presence ADP at 50 to 200 ng/mL; how it was run: as §1
Rattus norvegicus [41] = species on record: Rattus norvegicus; assay: Effect on mitochondrial respiratory chain in Wistar rat heart mitochondria assessed as increase in complex-1 dependent state 2 respiratory rate per mg protein using pyruvate and malate as substrate at 1.6 ng/mL; how it was run: as §1

EC50 [23]: 4.1 ng/mL (≈ 8.98 nM)
SMILES: C[C@H]1[C@H](C)CC[C@]2(C(=O)O)CC[C@]3(C)C(=CC[C@@H]4[C@@]5(C)CC[C@H](O)C(C)(C)[C@@H]5CC[C@]43C)[C@H]12 [URSOLIC ACID]
Activity (Rattus norvegicus [1]): inactive
Activity (Rattus norvegicus [2]): 599 nmol/min
Activity (Rattus norvegicus [3]): 49.5%
Ratio (Rattus norvegicus [4]): 1.5
Activity (Rattus norvegicus [5]): 78 nmol/min
Activity (Rattus norvegicus [6]): 26%
Activity (Rattus norvegicus [7]): 28%
Activity (Rattus norvegicus [8]): 45%
Activity (Rattus norvegicus [9]): inactive
Ratio (Rattus norvegicus [10]): 1.2
Activity (Rattus norvegicus [11]): inactive
Activity (Rattus norvegicus [12]): 90 nmol/min
Activity (Rattus norvegicus [13]): 10%
Activity (Rattus norvegicus [14]): 55.6%
Activity (Rattus norvegicus [15]): 374 nmol/min
Activity (Rattus norvegicus [16]): 11%
Ratio (Rattus norvegicus [17]): 2
Activity (Rattus norvegicus [18]): 70%
Activity (Rattus norvegicus [19]): 11%
Activity (Rattus norvegicus [20]): 61 nmol/min
Activity (Rattus norvegicus [21]): 82 nmol/min
Activity (Rattus norvegicus [22]): Dose-dependent effect
Activity (Rattus norvegicus [24]): 403 nmol/min
Activity (Rattus norvegicus [25]): 299 nmol/min
Activity (Rattus norvegicus [26]): inactive
Activity (Rattus norvegicus [27]): 92 nmol/min
Activity (Rattus norvegicus [28]): 70 nmol/min
Activity (Rattus norvegicus [29]): 11%
Ratio (Rattus norvegicus [30]): 4.4
Activity (Rattus norvegicus [31]): 10%
Activity (Rattus norvegicus [32]): 17%
Activity (Rattus norvegicus [33]): 238 nmol/min
Ratio (Rattus norvegicus [34]): 1.5
Activity (Rattus norvegicus [35]): 11%
Activity (Rattus norvegicus [36]): 11%
Activity (Rattus norvegicus [37]): 40%
Ratio (Rattus norvegicus [38]): 4.8
Activity (Rattus norvegicus [39]): 279 nmol/min
Activity (Rattus norvegicus [40]): inactive
Activity (Rattus norvegicus [41]): 15%
